Laboratory results taken from ChEMBL document CHEMBL4266043, “Nuclear Factor Erythroid 2-Related Factor 2 Activating Triterpenoid Saponins from Camellia japonica Roots” (J Nat Prod, 2018).
Calls of active or inactive are those of the source. The calls are words filed in the database; no cut-off is given here.

Legend:
Assay type in all cases: cell-based
[1] = molecular target: T1, Nuclear factor erythroid 2-related factor 2 (Homo sapiens) (UniProt Q16236); assay: Activation of Nrf2 in human HaCaT cells assessed as increase in nuclear Nrf2 accumulation at 25 uM after 6 hrs by Western blot analysis
T1 sequence (whole entry): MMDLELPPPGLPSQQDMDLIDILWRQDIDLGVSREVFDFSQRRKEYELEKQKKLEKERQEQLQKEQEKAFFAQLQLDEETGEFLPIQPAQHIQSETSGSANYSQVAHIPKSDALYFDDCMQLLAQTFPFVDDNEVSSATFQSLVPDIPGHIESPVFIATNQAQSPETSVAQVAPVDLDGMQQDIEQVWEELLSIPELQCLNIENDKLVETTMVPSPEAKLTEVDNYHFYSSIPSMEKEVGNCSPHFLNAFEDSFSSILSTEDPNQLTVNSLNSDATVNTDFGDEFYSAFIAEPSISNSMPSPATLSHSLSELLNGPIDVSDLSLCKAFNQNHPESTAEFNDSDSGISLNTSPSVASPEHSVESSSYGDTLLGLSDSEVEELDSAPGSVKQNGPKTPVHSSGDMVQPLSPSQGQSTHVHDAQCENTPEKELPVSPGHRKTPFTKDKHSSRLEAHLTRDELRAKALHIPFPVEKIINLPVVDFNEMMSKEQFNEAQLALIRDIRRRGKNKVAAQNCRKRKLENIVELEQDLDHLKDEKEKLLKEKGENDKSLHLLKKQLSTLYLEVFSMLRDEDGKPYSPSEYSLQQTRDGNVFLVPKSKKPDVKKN
Summary of the method: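 HaCaT cells grown to 60−70% confluency, treated 6 h at 25 μM (vehicle DMSO 0.1%). Nuclear fraction obtained with M-PER lysis (10 min on ice), spin at 3000 rpm, pellet resuspended, sonicated, protein by BCA. 25 μg protein run on 10% SDS-PAGE, nitrocellulose transfer, milk block, anti-Nrf2 and histone H3 antibodies, HRP secondary, ECL detection.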

HaCaT = assay: Cytotoxicity against human HaCaT cells assessed as decrease in cell viability at 3.125 to 25 uM after 24 hrs by MTT assay
Summary of the method: (§1)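 MTT assay on HaCaT cells (RPMI 1640, 10% FBS, 37 °C, 5% CO2), plated overnight, then exposed 24 h to 3.125–25 μM. MTT (5 mg/mL solution) added for 2 h, medium removed, formazan dissolved in DMSO and read at 570 nm. Viability given as percent, mean ± SD of three independent experiments.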

[2] = molecular target: T1, Nuclear factor erythroid 2-related factor 2 (Homo sapiens); assay: Activation of Nrf2 in human HaCaT cells at 25 uM after 6 hrs by ARE-driven luciferase reporter gene assay relative to control
Summary of the method: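 Used HaCaT cells stably carrying 3xARE-luciferase, in RPMI 1640 with 10% FBS at 37 °C, 5% CO2, plated overnight. Exposure 6 h at 25 μM. Cells lysed in passive lysis buffer 15 min at room temperature. Luciferase read by kit and normalized to total protein, expressed versus vehicle. Mean ± SD from three independent experiments, t test.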

[3] = Cytotoxicity against human HaCaT cells assessed as cell viability at 25 uM after 24 hrs by MTT assay; details: read-out: Activity; summary of the method: as §1

Row | SMILES | Activity [1] | Activity [2] | fold change (FC) [2] | Activity (HaCaT) | viability at 24 h, 25 µM [3] [%]
1 | C/C=C(/C)C(=O)O[C@H]1[C@H](OC(=O)CC(C)C)[C@]2(CO)[C@H](OC(C)=O)[C@H](OC(C)=O)[C@]3(C)C(=CC[C@@H]4[C@@]5(C)CC[C@H](O[C@@H]6O[C@H](C(=O)O)[C@@H](O)[C@H](O[C@@H]7OC[C@H](O)[C@H](O[C@@H]8O[C@@H](C)[C@H](O)[C@@H](O)[C@H]8O)[C@H]7O)[C@H]6O)[C@@](C)(CO)[C@@H]5CC[C@]43C)[C@@H]2CC1(C)C | Active | Active |  | Non-Toxic | 
2 | C/C=C(/C)C(=O)O[C@H]1[C@H](OC(=O)C(C)CC)[C@]2(CO)[C@H](O)[C@H](O)[C@]3(C)C(=CC[C@@H]4[C@@]5(C)CC[C@H](O[C@@H]6O[C@H](C(=O)O)[C@@H](O)[C@H](O[C@@H]7OC[C@H](O)[C@H](O[C@@H]8O[C@@H](C)[C@H](O)[C@@H](O)[C@H]8O)[C@H]7O)[C@H]6O)[C@@](C)(CO)[C@@H]5CC[C@]43C)[C@@H]2CC1(C)C (stereo not given in full) | Active |  | 2 | Non-Toxic | 
3 | C/C=C(/C)C(=O)O[C@H]1[C@H](OC(=O)C(C)CC)[C@]2(CO)[C@H](OC(C)=O)C[C@]3(C)C(=CC[C@@H]4[C@@]5(C)CC[C@H](O[C@@H]6O[C@H](C(=O)O)[C@@H](O)[C@H](O[C@@H]7OC[C@H](O)[C@H](O[C@@H]8O[C@@H](C)[C@H](O)[C@@H](O)[C@H]8O)[C@H]7O)[C@H]6O)[C@@](C)(CO)[C@@H]5CC[C@]43C)[C@@H]2CC1(C)C (stereo not given in full) | Active | Active |  | Non-Toxic | 
4 | C/C=C(/C)C(=O)O[C@H]1[C@H](OC(=O)C(C)CC)[C@]2(CO)[C@H](O)C[C@]3(C)C(=CC[C@@H]4[C@@]5(C)CC[C@H](O[C@@H]6O[C@H](C(=O)O)[C@@H](O)[C@H](O[C@@H]7OC[C@H](O)[C@H](O[C@@H]8O[C@@H](C)[C@H](O)[C@@H](O)[C@H]8O)[C@H]7O)[C@H]6O)[C@@](C)(CO)[C@@H]5CC[C@]43C)[C@@H]2CC1(C)C (stereo not given in full) | Active | Active |  |  | 72.7
5 | C/C=C(/C)C(=O)O[C@H]1[C@H](OC(=O)CC(C)C)[C@]2(CO)[C@H](O)C[C@]3(C)C(=CC[C@@H]4[C@@]5(C)CC[C@H](O[C@@H]6O[C@H](C(=O)O)[C@@H](O)[C@H](O[C@@H]7OC[C@H](O)[C@H](O[C@@H]8O[C@@H](C)[C@H](O)[C@@H](O)[C@H]8O)[C@H]7O)[C@H]6O)[C@@](C)(CO)[C@@H]5CC[C@]43C)[C@@H]2CC1(C)C | Active | Active |  |  | 69.7
6 | CCC(C)C(=O)O[C@H]1[C@H](O)C(C)(C)C[C@H]2C3=CC[C@@H]4[C@@]5(C)CC[C@H](O[C@@H]6O[C@H](C(=O)O)[C@@H](O)[C@H](O[C@@H]7OC[C@H](O)[C@H](O[C@@H]8O[C@@H](C)[C@H](O)[C@@H](O)[C@H]8O)[C@H]7O)[C@H]6O)[C@@](C)(CO)[C@@H]5CC[C@@]4(C)[C@]3(C)[C@@H](OC(=O)CC(C)C)[C@@H](O)[C@]21CO (stereo not given in full) | Active | Active |  | Non-Toxic | 

Further lines, with some results ahead:

Row | Activity [1] | Activity [2] | fold change (FC) [2] | SMILES | Activity (HaCaT) | viability at 24 h, 25 µM [3] [%]
7 | Active | Active |  | C/C=C(/C)C(=O)O[C@H]1[C@H](OC(=O)CC(C)C)[C@]2(CO)[C@H](O)[C@H](O)[C@]3(C)C(=CC[C@@H]4[C@@]5(C)CC[C@H](O[C@@H]6O[C@H](C(=O)O)[C@@H](O)[C@H](O[C@@H]7OC[C@H](O)[C@H](O[C@@H]8O[C@@H](C)[C@H](O)[C@@H](O)[C@H]8O)[C@H]7O)[C@H]6O)[C@@](C)(C=O)[C@@H]5CC[C@]43C)[C@@H]2CC1(C)C | Non-Toxic | 
8 | Active |  | 3 | C/C=C(/C)C(=O)O[C@H]1[C@H](OC(=O)/C(C)=C/C)[C@]2(CO)[C@H](O)[C@H](O)[C@]3(C)C(=CC[C@@H]4[C@@]5(C)CC[C@H](O[C@@H]6O[C@H](C(=O)O)[C@@H](O)[C@H](O[C@@H]7OC[C@H](O)[C@H](O[C@@H]8O[C@@H](C)[C@H](O)[C@@H](O)[C@H]8O)[C@H]7O)[C@H]6O)[C@@](C)(CO)[C@@H]5CC[C@]43C)[C@@H]2CC1(C)C | Non-Toxic | 
9 | Active | Active |  | C/C=C(/C)C(=O)O[C@H]1[C@H](OC(=O)C(C)CC)[C@]2(CO)[C@H](O)[C@H](O)[C@]3(C)C(=CC[C@@H]4[C@@]5(C)CC[C@H](O[C@@H]6O[C@H](C(=O)O)[C@@H](O)[C@H](O[C@@H]7OC[C@H](O)[C@H](O[C@@H]8O[C@@H](C)[C@H](O)[C@@H](O)[C@H]8O)[C@H]7O)[C@H]6O)[C@@](C)(C=O)[C@@H]5CC[C@]43C)[C@@H]2CC1(C)C (stereo not given in full) | Non-Toxic | 
10 | Active |  | 4 | C/C=C(/C)C(=O)O[C@H]1[C@H](OC(=O)/C(C)=C\C)[C@]2(CO)[C@H](O)[C@H](O)[C@]3(C)C(=CC[C@@H]4[C@@]5(C)CC[C@H](O[C@@H]6O[C@H](C(=O)O)[C@@H](O)[C@H](O[C@@H]7OC[C@H](O)[C@H](O[C@@H]8O[C@@H](C)[C@H](O)[C@@H](O)[C@H]8O)[C@H]7O)[C@H]6O)[C@@](C)(CO)[C@@H]5CC[C@]43C)[C@@H]2CC1(C)C | Non-Toxic | 
